Experimental data taken from ChEMBL document CHEMBL1139609, “In pursuit of alpha4beta2 nicotinic receptor partial agonists for smoking cessation: carbon analogs of (-)-cytisine” (Bioorg Med Chem Lett, 2005).

Key:
[1] = target: Neuronal acetylcholine receptor; alpha3/beta4 (Homo sapiens, UniProt P30926+P32297); assay: Inhibition of [3H]epibatidine binding to nicotinic acetylcholine receptor alpha3-beta4 of IMR32 cells; assay type: cell-based, IMR-32
Method in brief: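 Displacement of [3H]epibatidine binding in IMR32 cells, taken as the α3β4 nAChR site.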

[2] = target: Neuronal acetylcholine receptor; alpha4/beta2 (Homo sapiens, UniProt P17787+P43681); assay: Binding affinity against nicotinic acetylcholine receptor alpha4-beta2 in human HEK293 cells using [3H]- nicotine as radioligand; assay type: cell-based
Sequence of Neuronal acetylcholine receptor; alpha4/beta2 (Homo sapiens, UniProt P17787+P43681) (P17787 whole entry): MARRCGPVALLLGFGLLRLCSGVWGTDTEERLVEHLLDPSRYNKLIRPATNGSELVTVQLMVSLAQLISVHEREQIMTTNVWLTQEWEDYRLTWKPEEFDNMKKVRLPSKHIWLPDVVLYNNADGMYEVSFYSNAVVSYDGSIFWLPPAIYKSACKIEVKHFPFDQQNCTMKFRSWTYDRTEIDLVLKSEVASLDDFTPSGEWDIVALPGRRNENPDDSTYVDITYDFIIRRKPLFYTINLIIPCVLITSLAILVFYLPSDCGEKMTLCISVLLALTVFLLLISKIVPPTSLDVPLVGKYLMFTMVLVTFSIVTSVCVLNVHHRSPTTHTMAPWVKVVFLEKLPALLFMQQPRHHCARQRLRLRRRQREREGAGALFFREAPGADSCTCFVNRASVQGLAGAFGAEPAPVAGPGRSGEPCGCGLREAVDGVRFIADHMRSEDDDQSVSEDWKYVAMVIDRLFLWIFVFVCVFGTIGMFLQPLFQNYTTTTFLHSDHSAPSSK
Sequence of Neuronal acetylcholine receptor; alpha4/beta2 (Homo sapiens, UniProt P17787+P43681) (P43681 whole entry): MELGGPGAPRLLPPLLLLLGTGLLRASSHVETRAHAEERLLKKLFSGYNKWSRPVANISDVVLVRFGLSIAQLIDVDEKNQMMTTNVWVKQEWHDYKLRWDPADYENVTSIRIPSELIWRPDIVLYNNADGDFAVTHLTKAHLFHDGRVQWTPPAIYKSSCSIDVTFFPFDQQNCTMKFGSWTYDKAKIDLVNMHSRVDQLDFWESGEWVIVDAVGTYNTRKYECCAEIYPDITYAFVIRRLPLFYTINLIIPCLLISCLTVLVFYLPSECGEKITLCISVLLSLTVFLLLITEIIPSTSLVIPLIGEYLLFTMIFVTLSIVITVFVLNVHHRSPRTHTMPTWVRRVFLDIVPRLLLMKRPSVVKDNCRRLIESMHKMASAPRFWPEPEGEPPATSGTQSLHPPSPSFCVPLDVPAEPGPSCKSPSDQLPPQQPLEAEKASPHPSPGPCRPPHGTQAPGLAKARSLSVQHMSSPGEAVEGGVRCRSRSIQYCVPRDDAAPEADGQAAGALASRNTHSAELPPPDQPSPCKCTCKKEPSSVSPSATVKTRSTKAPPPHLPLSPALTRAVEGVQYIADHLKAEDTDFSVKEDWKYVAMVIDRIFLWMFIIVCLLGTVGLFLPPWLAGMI

[3] = target: Neuronal acetylcholine receptor subunit alpha-7 (Homo sapiens, UniProt P36544); assay: Inhibition of [3H]alpha-bungarotoxin binding to nicotinic acetylcholine receptor alpha7 of IMR32 cells; assay type: cell-based, IMR-32
Sequence of Neuronal acetylcholine receptor subunit alpha-7 (P36544 whole entry): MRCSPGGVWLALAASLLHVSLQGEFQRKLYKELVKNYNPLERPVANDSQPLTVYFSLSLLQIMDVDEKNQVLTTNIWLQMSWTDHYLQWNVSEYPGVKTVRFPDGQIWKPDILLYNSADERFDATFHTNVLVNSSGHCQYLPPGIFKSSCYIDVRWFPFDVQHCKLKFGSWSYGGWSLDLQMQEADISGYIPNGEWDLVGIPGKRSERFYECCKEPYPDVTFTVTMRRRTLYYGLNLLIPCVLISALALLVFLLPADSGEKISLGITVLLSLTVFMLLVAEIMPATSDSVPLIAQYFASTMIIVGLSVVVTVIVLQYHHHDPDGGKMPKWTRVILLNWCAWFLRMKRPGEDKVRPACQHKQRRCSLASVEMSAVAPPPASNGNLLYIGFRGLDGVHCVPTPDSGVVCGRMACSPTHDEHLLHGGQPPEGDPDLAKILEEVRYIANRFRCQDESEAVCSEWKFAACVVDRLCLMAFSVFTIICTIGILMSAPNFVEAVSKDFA

[4] = target: Neuronal acetylcholine receptor; alpha4/beta2 (Rattus norvegicus, UniProt P09483+P12390); assay: Inhibition of [3H]-nicotine binding to nicotinic acetylcholine receptor alpha4-beta2 in rat cortex
Sequence of Neuronal acetylcholine receptor; alpha4/beta2 (Rattus norvegicus, UniProt P09483+P12390) (P09483 whole entry): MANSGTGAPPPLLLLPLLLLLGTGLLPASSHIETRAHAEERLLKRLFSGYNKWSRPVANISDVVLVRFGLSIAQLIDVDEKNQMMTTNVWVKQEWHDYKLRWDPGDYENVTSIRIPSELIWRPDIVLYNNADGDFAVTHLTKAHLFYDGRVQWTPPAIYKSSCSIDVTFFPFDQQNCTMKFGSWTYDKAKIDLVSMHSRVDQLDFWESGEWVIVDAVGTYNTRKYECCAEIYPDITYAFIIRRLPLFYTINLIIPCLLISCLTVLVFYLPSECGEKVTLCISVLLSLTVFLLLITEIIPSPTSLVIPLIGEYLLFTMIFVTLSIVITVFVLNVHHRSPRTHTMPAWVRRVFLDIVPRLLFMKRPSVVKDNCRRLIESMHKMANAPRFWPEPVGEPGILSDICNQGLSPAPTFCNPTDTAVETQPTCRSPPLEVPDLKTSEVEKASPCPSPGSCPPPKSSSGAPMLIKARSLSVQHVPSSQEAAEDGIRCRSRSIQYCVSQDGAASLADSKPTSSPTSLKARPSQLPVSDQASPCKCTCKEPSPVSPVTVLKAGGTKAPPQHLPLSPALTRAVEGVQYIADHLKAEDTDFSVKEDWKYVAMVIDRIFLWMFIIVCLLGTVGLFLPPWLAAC
Sequence of Neuronal acetylcholine receptor; alpha4/beta2 (Rattus norvegicus, UniProt P09483+P12390) (P12390 whole entry): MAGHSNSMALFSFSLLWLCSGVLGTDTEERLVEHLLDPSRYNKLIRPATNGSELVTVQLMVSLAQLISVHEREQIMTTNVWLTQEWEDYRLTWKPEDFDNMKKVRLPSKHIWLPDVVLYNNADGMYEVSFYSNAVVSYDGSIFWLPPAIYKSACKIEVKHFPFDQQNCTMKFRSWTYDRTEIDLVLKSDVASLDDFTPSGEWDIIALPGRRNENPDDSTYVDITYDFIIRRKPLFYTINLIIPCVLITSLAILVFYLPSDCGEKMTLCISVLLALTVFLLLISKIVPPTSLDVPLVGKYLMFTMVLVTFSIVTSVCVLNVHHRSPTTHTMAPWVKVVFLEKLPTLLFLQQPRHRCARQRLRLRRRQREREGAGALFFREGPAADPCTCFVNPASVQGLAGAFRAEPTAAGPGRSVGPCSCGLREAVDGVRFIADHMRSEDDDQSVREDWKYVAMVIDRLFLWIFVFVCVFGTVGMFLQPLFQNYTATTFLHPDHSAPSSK

[5] = Inhibition of [3H]alpha-bungarotoxin binding to nicotinic acetylcholine receptor alpha-1-beta-1-delta-gamma of electroplax; parameters: species or system pisces

Sequence of Neuronal acetylcholine receptor; alpha3/beta4 (P30926 whole entry): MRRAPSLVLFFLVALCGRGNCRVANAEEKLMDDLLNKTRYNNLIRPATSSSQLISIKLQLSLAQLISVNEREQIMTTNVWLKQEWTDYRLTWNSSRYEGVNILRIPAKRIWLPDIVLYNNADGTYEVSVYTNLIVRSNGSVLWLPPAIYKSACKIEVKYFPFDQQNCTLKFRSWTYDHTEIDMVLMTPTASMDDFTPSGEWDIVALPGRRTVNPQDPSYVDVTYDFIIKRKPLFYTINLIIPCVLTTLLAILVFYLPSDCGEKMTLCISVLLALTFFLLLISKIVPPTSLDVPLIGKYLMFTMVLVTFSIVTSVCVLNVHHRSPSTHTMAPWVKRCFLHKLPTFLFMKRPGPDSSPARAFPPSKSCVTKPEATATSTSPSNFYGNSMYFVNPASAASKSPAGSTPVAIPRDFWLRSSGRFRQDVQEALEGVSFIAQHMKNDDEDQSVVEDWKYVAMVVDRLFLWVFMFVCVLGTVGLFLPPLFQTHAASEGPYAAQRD
Sequence of Neuronal acetylcholine receptor; alpha3/beta4 (P32297 whole entry): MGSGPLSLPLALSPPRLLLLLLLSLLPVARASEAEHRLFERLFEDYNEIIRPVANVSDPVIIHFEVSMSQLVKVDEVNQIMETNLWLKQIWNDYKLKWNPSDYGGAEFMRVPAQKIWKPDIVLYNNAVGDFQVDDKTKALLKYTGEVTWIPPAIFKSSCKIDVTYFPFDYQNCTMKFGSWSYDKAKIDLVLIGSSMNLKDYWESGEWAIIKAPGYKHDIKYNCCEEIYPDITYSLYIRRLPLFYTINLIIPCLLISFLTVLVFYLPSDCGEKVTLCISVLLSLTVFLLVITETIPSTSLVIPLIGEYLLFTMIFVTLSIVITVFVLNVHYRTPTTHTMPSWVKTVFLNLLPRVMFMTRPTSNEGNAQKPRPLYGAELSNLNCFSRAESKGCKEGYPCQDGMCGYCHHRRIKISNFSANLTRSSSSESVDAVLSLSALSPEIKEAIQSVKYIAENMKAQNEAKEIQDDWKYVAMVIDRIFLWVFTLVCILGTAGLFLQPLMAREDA

Compound | Ki [2] [nM] | also measured
Fc1ccc2c(c1)CC1CNCC2C1 (stereo unspecified) | 2 | Ki [1]: 710 nM; Ki [3]: 350 nM
COC(=O)c1ccc2c(c1)CC1CNCC2C1 (stereo unspecified) | 34 | –
COc1ccc(-c2ccc3c(c2)CC2CNCC3C2)cc1 (stereo unspecified) | 370 | –
NC(=O)COc1ccc2c(c1)CC1CNCC2C1 (stereo unspecified) | > 500 | –
COc1ccc2c(c1)C1CNCC(C2)C1 (stereo unspecified) | – | Ki [4]: 90 nM
Fc1ccc2c(c1F)CC1CNCC2C1 (stereo unspecified) | 0.44 | Ki [1]: 810 nM; Ki [5]: 3000 nM; Ki [3]: 520 nM
FC(F)Oc1ccc2c(c1)CC1CNCC2C1 (stereo unspecified) | 7 | Ki [3]: 1700 nM
CC(C)(O)c1ccc2c(c1)CC1CNCC2C1 (stereo unspecified) | 264 | –
FC(F)(F)c1ccc(-c2ccc3c(c2)CC2CNCC3C2)cc1 (stereo unspecified) | 200 | –
O=[N+]([O-])c1cccc2c1C1CNCC(C2)C1 (stereo unspecified) | 14 | –
COc1ccc2c(c1)CC1CNCC2C1 (stereo unspecified) | 1.4 | Ki [1]: 810 nM; Ki [4]: 3.2 nM; Ki [3]: 2400 nM
O=[N+]([O-])c1ccc2c(c1)C1CNCC(C2)C1 (stereo unspecified) | 6.5 | Ki [1]: 980 nM
Oc1ccc2c(c1)CC1CNCC2C1 (stereo unspecified) | 90 | –
COc1ccc2c(c1O)CC1CNCC2C1 (stereo unspecified) | 13 | –
c1cc2c(c3c1CC1CNCC3C1)OCO2 (stereo unspecified) | 5.7 | Ki [1]: 1900 nM; Ki [5]: 4500 nM; Ki [3]: 5100 nM
Oc1ccc2c(c1)C1CNCC(C2)C1 (stereo unspecified) | – | Ki [4]: 75 nM
c1ccc2c(c1)CC1CNCC2C1 (stereo unspecified) | 34 | Ki [4]: 65 nM
c1ccc(-c2ccc3c(c2)CC2CNCC3C2)cc1 (stereo unspecified) | > 500 | –
c1cncc(-c2ccc3c(c2)CC2CNCC3C2)c1 (stereo unspecified) | > 500 | –
Oc1cccc2c1CC1CNCC2C1 (stereo unspecified) | 2.9 | –
COc1cccc2c1CC1CNCC2C1 (stereo unspecified) | > 500 | –
O=c1cccc2n1C[C@@H]1CNC[C@H]2C1 [CYTISINICLINE] | 0.23 | Ki [5]: 250 nM; Ki [3]: 4200 nM
CC(C)c1ccc2c(c1)CC1CNCC2C1 (stereo unspecified) | 72 | –
O=[N+]([O-])c1ccc2c(c1)CC1CNCC2C1 (stereo unspecified) | 4.9 | Ki [1]: 340 nM
O=c1oc2ccc3c(c2o1)CC1CNCC3C1 (stereo unspecified) | > 500 | –
CCOc1ccc2c(c1)CC1CNCC2C1 (stereo unspecified) | 13 | –
Nc1cccc(-c2ccc3c(c2)CC2CNCC3C2)c1 (stereo unspecified) | > 500 | –
Fc1cccc2c1CC1CNCC2C1 (stereo unspecified) | 6.5 | Ki [3]: 830 nM
